Compound activity as filed in PubChem.
Rows were chosen to be rich in hits. Some 4.5% of all compounds tested hit in one or more screens of this group.
TAAR1 agonist – human TAAR1 agonism | Q96RJ0 | CHO RD-HGA16 TAAR1, Fluo-8 calcium fluorescence; vehicle wells 0%, saturating PEA agonist 100% | activation, % at 3 µM | 0.99% of 360,000 active | AID 624467;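 active means activation above the mean activation of all test compounds in the run plus 3 SD, cut at about 38% in these data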
Target sequence (Q96RJ0 whole entry, looked up): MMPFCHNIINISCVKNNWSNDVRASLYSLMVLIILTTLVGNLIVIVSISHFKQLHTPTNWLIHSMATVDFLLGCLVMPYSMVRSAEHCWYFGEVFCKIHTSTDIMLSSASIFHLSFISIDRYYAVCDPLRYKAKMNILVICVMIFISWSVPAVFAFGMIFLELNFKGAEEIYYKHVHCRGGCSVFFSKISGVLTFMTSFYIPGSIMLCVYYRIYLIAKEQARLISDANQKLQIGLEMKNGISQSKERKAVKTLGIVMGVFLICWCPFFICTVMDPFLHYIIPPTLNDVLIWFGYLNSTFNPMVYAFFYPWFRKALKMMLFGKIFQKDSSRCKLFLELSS
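Assay system – CHO-derived RD-HGA16 cells with stable Gα16 and human TAAR1 · Compound dosing – one-point dosing at 3 µM (nominal) · Incubation – 17-24 h seeding, 75 min 37 °C dye, 30 min RT · Measured by – kinetic Fluo-8 calcium fluorescence · Control set – DMSO vehicle as 0%, PEA at EC100 as 100% · Repeats – single well for each compound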
OX1R antag-1 – blocks the human orexin 1 receptor. inhibition, % at 6.6 µM. 1.8% of 330,000 active. OX1R-expressing cells, FRET antagonist read-out. O43613; in the data active means inhibition mostly above about 38%, no sharp cut-off; inactive means mostly below about 40%
OX1R antag-2 – human HCRTR1 antagonism | 0.43% of 330,000 active | AID 434989 | CHO/OX1R cells, Fluo-8 calcium fluorescence, orexin A | O43613 | inhibition, % at 5 µM;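 active means inhibition above its plate's threshold, mean inhibition of all tested compounds on the plate plus 3 SD, cut at about 37% in these data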
TAAR1 antagonist – antagonists of human TAAR1 | 1.5% of 360,000 active | inhibition, % at 3 µM | CHO RD-HGA16 TAAR1, Fluo-8 calcium fluorescence, antagonist;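 active means inhibition above a per-plate cutoff, the mean inhibition of test compounds on that plate plus 3 SD, cut at about 49% in these data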
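Assay system: CHO-derived RD-HGA16 cells stably expressing human TAAR1 plus Gα16. Timing: 140 s kinetic read after compound, 140 s after agonist. Technique: kinetic Fluo-8 calcium fluorescence measurement. Measure: % inhibition of agonist calcium response.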
CHO parental Ca – signal in parental CHO cells, OX1R antagonist counter-screen. parental CHO-K1, ATP-induced calcium, Fluo-8 fluorescence. inhibition, % at 5.6 µM. 0.63% of 330,000 active. AID 463079;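 active means inhibition above that plate's mean sample inhibition plus 3 SD, cut at about 26% in these data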
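Assay system: parental CHO cells; Read-out basis: percent inhibition of ATP-evoked calcium rise, normalized to controls; Benchmarks: ATP and no-ATP DMSO wells; Compound dosing: single nominal dose of 5.6 µM per compound; Signal: Fluo-8 calcium dye fluorescence; Also added: ATP as calcium-mobilizing challenge; Repeats: singlicate.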
GPR7 antagonist – human neuropeptides B/W receptor 1 antagonism; GPR7-expressing cells, fluorescence antagonist assay; inhibition, % at 4.4 µM; AID 1861; 1.1% of 290,000 active; P48145; in the data active means inhibition above about 16%, passing the limit was not always enough;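 further: cells stimulated with the agonist NPW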
Each line names hits and unclear results; the compound was inactive in the other large screens.

O=C(c1ccc(F)cc1)N1CCC2(CC1)NCCc1[nH]cnc12	none
CSC1=NCCN1CCOc1ccccc1	none
Cn1nnnc1SCC(=O)Nc1ccccc1[N+](=O)[O-]	none
O=C(Nc1cccc(S(=O)(=O)NC2=NCCCCC2)c1)c1cc(-c2ccc(Cl)cc2)nc2ccccc12	none
COc1ncc(-c2ccc(N3C(c4ccsc4)=Cc4ccc(F)cc4C3CC(C)=O)cc2)cn1 (stereo unspecified)	none (no result: OX1R antag-1, OX1R antag-2, CHO parental Ca, GPR7 antagonist)
CC1CC1C(=O)OCC(=O)NC(=O)c1ccc(C(C)(C)C)cc1 (stereo unspecified)	none (no result: GPR7 antagonist)
Cc1ccc(S(=O)(=O)Oc2ccccc2/C=C2/SC(=O)NC2=O)cc1	OX1R antag-1 38
Cc1ccccc1N(CC(=O)N/N=C/c1ccc(N(C)C)cc1)C(=O)c1ccccc1	OX1R antag-1 63
O=C(CNC(=O)Cc1ccccc1)N=Nc1c(O)[nH]c2ccccc12	OX1R antag-1 45
O=C(CSc1nc(-c2ccccc2)nc2ccc(F)cc12)Nc1ccc(C(=O)O)cc1	none
COc1ccc(S(=O)(=O)N(CC(=O)NCCSc2ccccn2)c2ccccc2)cc1	none
O=C(Oc1ccc(/C=N/NC(=O)c2ccccc2F)cc1)c1ccccc1	none
Cn1nnnc1SCC(=O)Nc1cc(C(F)(F)F)ccc1N1CCOCC1	none
O=C(Nc1ccc(C(=O)N2CCOCC2)cc1)c1cc(-c2cccnc2)nc2ccc(Br)cc12	TAAR1 antagonist 53
CNc1ccc2c3c(cccc13)C(=O)N(C)C2=O	TAAR1 agonist 157.0, OX1R antag-2 87.9, CHO parental Ca 78.6
Cc1noc(/C=C/c2ccco2)c1S(=O)(=O)N1CCC(C(=O)N2CCc3ccccc3C2)CC1	none (no result: TAAR1 agonist, TAAR1 antagonist)
COC(=O)c1ccccc1NC(=O)COc1ccccc1	OX1R antag-1 40.5
CC(C)C(=O)Nc1ccc2nn(-c3ccccc3)nc2c1	OX1R antag-1 63
COc1ccc(NC2CCCN(C(=O)c3ccccc3C(F)(F)F)C2)cc1 (stereo unspecified)	none
O=c1c2ccccc2c(C=Nc2cccc(S(=O)(=O)NCc3ccco3)c2)c(O)n1-c1ccc(Cl)cn1	OX1R antag-1 66
Cc1nn(-c2cc(C(F)(F)F)ccc2Cl)c2nc(C(Cl)(Cl)Cl)[nH]c(=O)c12	OX1R antag-1 39.9
CN(C(=O)C1CCCN(c2ncnc3c2nc2n3CCCCC2)C1)c1cccc(Cl)c1 (stereo unspecified)	OX1R antag-1 40
O=C1NC[C@H](CCCCN2C[C@H](Cc3ccc(O)cc3)N(CCc3ccccc3)C(=O)C2=O)N(CC2CCCCC2)C1=O	none (no result: OX1R antag-1, OX1R antag-2, CHO parental Ca, GPR7 antagonist)
COc1ccc2nc3ccccc3nc2c1N	OX1R antag-1 55
O=C(CN1CCOCC1)N1CCN(c2ccc([N+](=O)[O-])cc2)CC1	OX1R antag-1 75.0
COc1ccc(NS(=O)(=O)c2cccc(C(=O)O)c2)cc1S(=O)(=O)N1CCCCC1	none (no result: GPR7 antagonist)
O=[N+]([O-])c1ccc(Cn2cc(-c3cccc(C(F)(F)F)c3)nn2)cc1	none
Cc1ccc(-n2[nH]c(C)c(/C=N/NC(=O)c3ccc(O)cc3O)c2=O)cc1	OX1R antag-1 38 (no result: TAAR1 agonist, TAAR1 antagonist)
O=C(Nc1nc2ccc(F)cc2s1)C1CCN(S(=O)(=O)c2cc([N+](=O)[O-])ccc2Cl)CC1	CHO parental Ca 67
C[C@@H](C(=O)N1CCN(c2ccccc2)CC1)N1C(=O)C2CC=CCC2C1=O (stereo partly specified)	none (no result: GPR7 antagonist)
Cn1nnnc1Sc1ncnc2scc(-c3ccc(Cl)cc3)c12	none (no result: GPR7 antagonist)
CCc1noc(C)c1C(=O)Nc1nc(-c2cccs2)cs1	OX1R antag-1 51 (no result: GPR7 antagonist)
